Screening data (PubChem BioAssay)
Hits are enriched below; roughly 3.5% of the tested compounds scored in any of these assays.
RGS4 inh: human RGS4 inhibition | AID 463165 | 310,000 compounds, 0.45% hits | P49798 | HEK293 M3R/RGS4 inducible, Fluo-4 calcium flux; stronger effect = higher value; triggered by carbachol at its EC20 | B-score at 10 µM;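 active means B-score, a plate-corrected calcium signal, over three deviations above library mean, with baseline fluorescence within five deviations of library mean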;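 further: RGS4 expression induced by doxycycline in cells with stable M3 receptor; B-score is computed from the integrated fluorescence ratio over baseline after carbachol; higher B-score means a larger calcium signal and so more RGS4 inhibition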
Target sequence (P49798 whole entry, looked up): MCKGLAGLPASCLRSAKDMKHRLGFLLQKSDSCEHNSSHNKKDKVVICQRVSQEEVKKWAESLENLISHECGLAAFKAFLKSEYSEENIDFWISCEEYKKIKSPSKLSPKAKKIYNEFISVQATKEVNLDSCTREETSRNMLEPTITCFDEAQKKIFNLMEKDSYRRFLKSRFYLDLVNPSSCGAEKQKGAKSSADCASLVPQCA
RGS4 act: potentiators or activators of RGS4; HEK293 M3R/inducible RGS4, carbachol calcium flux Fluo4; stronger effect = lower value; B-score at 10 µM; 310,000 compounds, 0.92% hits; AID 463111;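 active means B-score of the integrated calcium signal more than 4 SD below the library mean, with starting fluorescence not abnormally high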;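 further: negative B-score means reduced calcium response which marks RGS4 activation or potentiation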
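Assay system: HEK293 FlpIn-TREx cells, stable M3R, doxycycline-inducible RGS4 / Probe or stimulus: carbachol, ECmax concentration / Times: overnight RGS4 induction, 30 min dye load 37 °C, 20 min compound RT / Signal: kinetic calcium fluorescence imaging with Fluo4-AM dye, 2 µM / Measure: Agonist-evoked peak-minus-minimum fluorescence over baseline, integrated ratio, B score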
MrgX1 allo act: allosterically activates human MrgX1 receptor signaling | B-score at 10 µM | 310,000 compounds, 0.63% hits | Q96LB2 | MrgX1-HEK293, Fluo-4 calcium flux, FDSS; stronger effect = higher value;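 active means plate-corrected calcium response at least 3 library SD above typical, normal starting fluorescence, not activating the receptor alone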;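 further: compound read alongside a low EC10 to EC30 dose of BAM8-22 agonist; peak minus trough fluorescence over baseline measured at the second addition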
Target sequence (Q96LB2 whole entry, looked up): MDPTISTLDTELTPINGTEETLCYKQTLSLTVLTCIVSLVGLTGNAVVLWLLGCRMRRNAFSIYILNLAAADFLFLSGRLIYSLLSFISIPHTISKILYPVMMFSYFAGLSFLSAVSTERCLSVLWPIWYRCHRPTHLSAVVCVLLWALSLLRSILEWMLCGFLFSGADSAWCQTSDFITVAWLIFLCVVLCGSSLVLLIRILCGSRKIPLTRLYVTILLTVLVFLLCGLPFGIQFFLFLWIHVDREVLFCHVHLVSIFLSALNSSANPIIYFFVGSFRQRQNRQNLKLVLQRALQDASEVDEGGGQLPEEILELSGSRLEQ
MrgX1 antagonist: antagonists of human MrgX1 receptor; Q96LB2; MRGX1-HEK293 calcium flux, Fluo-4, BAM8-22 antagonism; stronger effect = lower value; B-score at 10 µM; 310,000 compounds, 1.3% hits;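 active means calcium-response B-score plate-corrected more than 3 library SD below zero, starting fluorescence within 5 deviations, no agonist response on first addition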;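 further: peak minus trough fluorescence over baseline after final BAM8-22 challenge near maximal dose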
MrgX1 agonist: human MrgX1 receptor agonism, primary screen; Q96LB2; MrgX1-HEK293 cells, Fluo-4 calcium fluorescence, agonist mode; stronger effect = higher value; B-score at 10 µM; 310,000 compounds, 0.44% hits; AID 588627;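 active means calcium response B-score plate-corrected fluorescence ratio at least 3 library SD, with starting fluorescence B-score inside 5 SD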
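Material – MrgX1-expressing HEK293 cells · Input – 15,000 cells seeded per well · Dosing – compound as first of three additions · Times – overnight seeding, then 1 h dark dye loading · Measured by – kinetic Fluo-4 NW fluorescence of intracellular calcium · Read-out – B-scored fluorescence response ratio · Benchmarks – positive and negative control wells on each plate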
RGS4 block valid: RGS4 inhibitor validation | HEK293 M3R/RGS4, carbachol calcium Fluo-4 fluorescence; carbachol added at its EC20; 0 = buffer wells, 100 = carbachol control | shares compounds with RGS4 inh | calcium response, % at 10 µM | 1,700 compounds, 65% hits;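 active means duplicate-averaged calcium response above the buffer-only control mean plus 5 SD of those controls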;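 further: integrated fluorescence ratio F max minus min over baseline F0; higher response in RGS4-induced cells means RGS4 inhibition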
RGS4 uninduced: counter-screen for RGS4 inhibitors: effect in non-induced cells. shares compounds with RGS4 inh. HEK293 M3R non-induced, carbachol calcium Fluo-4; submaximal (EC20) carbachol stimulus; buffer wells 0%, carbachol control wells 100%. activity (percent), % at 10 µM. 1,900 compounds, 20% hits. AID 493000; call rule not given here;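 further: RGS4 induction absent so cells express M3R without RGS4; higher means more calcium signal and flags a non-specific hit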
RGS4 inh ctr2: signal in non-induced cells without carbachol, RGS4 inhibitor counter-screen; shares compounds with RGS4 inh; HEK293 M3R/RGS4 non-induced, Fluo-4 calcium, no carbachol; normalised: buffer wells 0%, carbachol wells 100%; calcium response (agonist-mode artifact), % at 10 µM; 1,900 compounds, 22% hits; AID 493001;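 active means duplicate-averaged calcium rise in uninduced cells above buffer wells' mean plus 5 SD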
Active calls of the source: *; i = inactive; x = not tested or not shown.

SMILES	RGS4 inh	RGS4 act	MrgX1 allo act	MrgX1 antagonist	MrgX1 agonist	RGS4 block valid	RGS4 uninduced	RGS4 inh ctr2
Oc1c(Cl)cc(Cl)c2c1NCCC2	9.33*	i	x	x	x	64.0%*	i	i
COC(=O)c1sc(NC(=O)C(C)C)c(C(=O)OC)c1C	i	i	i	i	i	x	x	x
O=[N+]([O-])c1ccccc1Oc1ccc(Cl)c2cccnc12	i	i	i	i	i	x	x	x
O=C(NCc1ccco1)c1cc(Cl)nc(Cl)c1	i	i	i	i	i	x	x	x
N#C/C(=C\c1cccc(O)c1)C(=O)N1CCCCC1	6.32*	i	i	i	i	8.0%*	i	9.0%*
Cc1ccc2oc(C(=O)N3CCN(CCO)CC3)c(C)c2c1	i	i	i	i	i	x	x	x
CC1=NN(c2ccc(C)cc2C)C(=O)C1C(c1cccc(O)c1)C1C(=O)N(c2ccc(C)cc2C)N=C1C (centres undefined)	5.28*	i	i	i	i	13.5%*	50.0%*	i
CC1(C)O[C@@H]1COc1c2ccoc2cc2oc(=O)ccc12	i	i	i	i	i	x	x	x
O=[N+]([O-])c1cccc(/C=N/NC2=NS(=O)(=O)c3ccccc32)c1	i	i	i	i	i	x	x	x
COc1ccccc1-c1nc2n(n1)C(c1ccccc1Cl)C(C(N)=O)=C(C)N2 (centres undefined)	i	i	i	i	i	x	x	x
CC(=O)N1CC(=O)N=C1SCC(=O)Nc1nc(-c2ccccc2)c(-c2ccccc2)s1	8.68*	i	i	i	i	29.0%*	i	i
CC(C)CC1NC(=O)N(CCCCN2C(=O)c3ccccc3C2=O)C1=O (centres undefined)	i	i	i	i	i	x	x	x
Cc1cccc(N2C(=O)N3[C@@H]4c5ccccc5OC[C@@H]4[C@@H](c4ccccc4)[C@@]3(C)C2=O)c1	i	i	i	i	i	x	i	i
CCOc1cccc(-c2c(C(=O)N/N=C/c3ccc(C)o3)nnn2-c2nonc2N)c1	i	i	i	i	i	i	i	i
Cn1c(=NC(=O)C2=NNC(=O)CC2)sc2ccccc21	i	i	i	i	i	x	x	x
O=C(COc1ccccc1[N+](=O)[O-])N1CCC(Cc2ccccc2)CC1	i	i	i	i	i	x	x	x
COC(=O)c1cc2c(ccn2-c2ccc(F)cc2)n1Cc1ccc(OC)cc1	i	i	i	i	i	x	x	x
NC(=O)CC(NC(=O)Cc1ccc(Br)cc1)c1ccc(NC2CCCC2)c([N+](=O)[O-])c1 (centres undefined)	i	i	i	i	i	i	i	i
O=c1c2ccccc2nc(/C=C/c2cc(Br)ccc2O)n1CCO	i	i	i	i	i	x	x	x
Nc1nc(-c2ccc(Cl)cc2)cn1N	i	i	i	i	i	x	x	x
O=C(/C(=C/O)N=Nc1ccccc1)c1ccc(Cl)cc1	8.67*	i	i	i	i	63.5%*	78.5%*	i
CC(C)c1ccccc1NC(=O)COC(=O)Cc1cccc(C(F)(F)F)c1	i	i	i	i	i	x	x	x
COc1cccc(OC)c1C(=O)Nc1nc(-c2ccccc2)cs1	i	i	i	i	i	i	i	i
N#Cc1c(-c2ccco2)cc(C2CC2)nc1N	4.98*	i	i	i	i	5.0%*	i	i
CCOC(=O)N1CCN(Cc2cn[nH]c2-c2ccc(-c3ccccc3)cc2)CC1	6.42*	i	i	i	i	5.5%*	i	i
SMILES	RGS4 inh	RGS4 act	MrgX1 allo act	MrgX1 antagonist	MrgX1 agonist	RGS4 block valid	RGS4 uninduced	RGS4 inh ctr2
CC(C)(C)OC1NS(=O)(=O)OCC1NCOC(Cl)(Cl)Cl (centres undefined)	19.2*	i	i	i	i	26.0%*	39.5%*	22.5%*
Cc1[nH]c2ccccc2c1C(=O)CN1C(=O)NC(C)(c2ccc(Cl)cc2Cl)C1=O (centres undefined)	10.2*	i	i	i	i	30.0%*	i	56.5%*
COc1ccc(-c2c(-c3ccc(O)cc3O)n[nH]c2C(F)(F)F)cc1	10.4*	i	i	i	i	35.0%*	35.0%*	20.0%*
Oc1[nH]c2ccc(Br)cc2c1N=NC(=S)Nc1ccc(F)cc1	7.28*	i	i	i	i	11.5%*	i	i
CCn1c2ccccc2c2cc(/C=N/NC(=O)c3ccccc3)ccc21	i	i	i	i	i	i	i	i
CC(C)(c1ccccc1)c1ccc(OCC(O)CN2CCCC2)cc1 (centres undefined)	i	i	i	i	i	x	x	x
O=C(CNC(=O)c1cccc(Br)c1)NCCc1nc2ccccc2[nH]1	i	i	i	i	i	x	x	x
CCCCC1=CC2=C(c3ccco3)C(=O)C(C)(OC(=O)c3ccc(OC)cc3)C(=O)C2=CN1CCCN(CC)CC (centres undefined)	i	i	i	i	i	i	i	i
O=C(/C=C/c1ccncc1)c1ccc2c(c1)OCCO2	7.46*	i	i	i	i	32.5%*	i	i
Cc1ccc(C(C2=C(O)CC(C)(C)CC2=O)C2C(=O)CC(C)(C)CC2=O)o1 (centres undefined)	9.3*	i	i	i	i	16.0%*	i	i
COc1ccc(/C=C2/C(=O)ON=C2C)cc1Cl	i	i	i	i	i	x	x	x
O=C(O)c1ccc(Cn2cc(/C=C\[N+](=O)[O-])c3ccccc32)o1	i	i	i	i	i	i	i	i
O=C1c2ccccc2CN1CCSC(=S)N1CCOCC1	6.49*	i	i	i	i	i	i	i
COc1ccc(-c2cc(C)no2)cc1S(=O)(=O)NCCCN(C)Cc1ccccc1	i	i	i	i	i	x	x	x
Cn1c(SCC(=O)Nc2ccc3c(c2)oc2ccccc23)nnc1-c1ccccc1	5.13*	i	i	i	i	7.5%*	i	i
CO/C=C\C=C/c1nnn(-c2ccc(Cl)cc2)n1	7.46*	i	i	i	i	i	i	8.0%*
Cn1c(SCC(=O)Nc2ccc3[nH]c(=O)[nH]c3c2)nnc1-c1ccccc1	i	i	i	i	i	x	x	x
